{"source": "ChEMBL document CHEMBL3272084", "about": "“Adamantane and protoadamantanealkanamines as potential anti-Parkinson agents” (J Med Chem, 1976)", "key": {"[1]": {"test_system": "Mus musculus", "assay": "Antiparkinsonian activity in CFW mouse assessed as reversal of reserpine-induced catalepsy at 0.07 mmol/kg, sc measured every 30 mins up to 1.5 hrs", "assay_type": "functional, organism-based", "method_in_brief": "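Groups of five CFW mice were given reserpine 4 mg/kg sc, and catalepsy was assessed 2.5 h later. Reversal was scored 0–5: 0 no effect, 1 marginal, 2 significant, 3 marked, 4 approaching complete, 5 complete reversal.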"}, "[2]": {"test_system": "Rattus norvegicus", "assay": "Antiparkinsonian activity in Wistar rat assessed as reversal of reserpine-induced catalepsy at 0.14 mmol/kg, po measured every 30 mins up to 1.5 hrs", "assay_type": "functional, organism-based"}, "[3]": {"test_system": "Mus musculus", "assay": "Antidepressant activity in CFW mouse assessed as reversal of reserpine-induced hypothermia by measuring temperature index at 0.07 mmol/kg, sc measured every 30 mins up to 1.5 hrs", "assay_type": "functional"}, "[4]": {"assay": "Acute toxicity in po dosed albino CFW mouse assessed as mortality measured over 48 hrs", "assay_type": "organism-based", "settings": "albino CFW, in vivo"}, "[5]": {"test_system": "Mus musculus", "assay": "Antidepressant activity in CFW mouse assessed as reversal of reserpine-induced hypothermia by measuring temperature index at 0.16 mmol/kg, sc measured every 30 mins up to 1.5 hrs", "assay_type": "functional"}, "[6]": {"test_system": "Mus musculus", "assay": "Antiparkinsonian activity in CFW mouse assessed as reversal of reserpine-induced catalepsy at 0.16 mmol/kg, sc measured every 30 mins up to 1.5 hrs", "assay_type": "functional, organism-based"}, "[7]": {"assay": "Acute toxicity in ip dosed albino CFW mouse assessed as mortality measured over 48 hrs", "assay_type": "organism-based", "settings": "albino CFW, in vivo"}, "[8]": {"test_system": "Mus musculus", "assay": "Antiparkinsonian activity in CFW mouse assessed as reversal of reserpine-induced catalepsy at 0.05 mmol/kg, sc measured every 30 mins up to 1.5 hrs", "assay_type": "functional, organism-based"}, "[9]": {"test_system": "Mus musculus", "assay": "Antidepressant activity in CFW mouse assessed as reversal of reserpine-induced hypothermia by measuring temperature index at 0.05 mmol/kg, sc measured every 30 mins up to 1.5 hrs", "assay_type": "functional, organism-based"}, "[10]": {"test_system": "Mus musculus", "assay": "Antiparkinsonian activity in CFW mouse assessed as reversal of reserpine-induced catalepsy at 0.32 mmol/kg, sc measured every 30 mins up to 1.5 hrs", "assay_type": "functional, organism-based"}, "[11]": {"test_system": "Mus musculus", "assay": "Antidepressant activity in CFW mouse assessed as reversal of reserpine-induced hypothermia by measuring temperature index at 0.32 mmol/kg, sc measured every 30 mins up to 1.5 hrs", "assay_type": "functional, organism-based"}, "[12]": {"test_system": "Mus musculus", "assay": "Antiparkinsonian activity in CFW mouse assessed as reversal of reserpine-induced catalepsy at 0.14 mmol/kg, sc measured every 30 mins up to 1.5 hrs", "assay_type": "functional, organism-based"}, "[13]": {"test_system": "Mus musculus", "assay": "Antidepressant activity in CFW mouse assessed as reversal of reserpine-induced hypothermia by measuring temperature index at 0.14 mmol/kg, sc measured every 30 mins up to 1.5 hrs", "assay_type": "functional"}, "[14]": {"test_system": "Rattus norvegicus", "assay": "Antiparkinsonian activity in Wistar rat assessed as reversal of reserpine-induced catalepsy at 0.15 mmol/kg, po measured every 30 mins up to 1.5 hrs", "assay_type": "functional, organism-based"}, "[15]": {"test_system": "Mus musculus", "assay": "Antidepressant activity in CFW mouse assessed as reversal of reserpine-induced hypothermia by measuring temperature index at 0.04 mmol/kg, sc measured every 30 mins up to 1.5 hrs", "assay_type": "functional"}, "[16]": {"test_system": "Mus musculus", "assay": "Antiparkinsonian activity in CFW mouse assessed as reversal of reserpine-induced catalepsy at 0.15 mmol/kg, sc measured every 30 mins up to 1.5 hrs", "assay_type": "functional, organism-based"}, "[17]": {"test_system": "Mus musculus", "assay": "Antiparkinsonian activity in CFW mouse assessed as reversal of reserpine-induced catalepsy at 0.11 mmol/kg, sc measured every 30 mins up to 1.5 hrs", "assay_type": "functional, organism-based"}, "[18]": {"test_system": "Mus musculus", "assay": "Antidepressant activity in CFW mouse assessed as reversal of reserpine-induced hypothermia by measuring temperature index at 0.11 mmol/kg, sc measured every 30 mins up to 1.5 hrs", "assay_type": "functional, organism-based"}, "[19]": {"test_system": "Rattus norvegicus", "assay": "Antiparkinsonian activity in Wistar rat assessed as reversal of reserpine-induced catalepsy at 0.21 mmol/kg, po measured every 30 mins up to 1.5 hrs", "assay_type": "functional, organism-based"}, "[20]": {"test_system": "Mus musculus", "assay": "Antidepressant activity in CFW mouse assessed as reversal of reserpine-induced hypothermia by measuring temperature index at 0.21 mmol/kg, sc measured every 30 mins up to 1.5 hrs", "assay_type": "functional"}, "[21]": {"test_system": "Mus musculus", "assay": "Antiparkinsonian activity in CFW mouse assessed as reversal of reserpine-induced catalepsy at 0.21 mmol/kg, sc measured every 30 mins up to 1.5 hrs", "assay_type": "functional, organism-based"}, "[22]": {"test_system": "Mus musculus", "assay": "Antidepressant activity in CFW mouse assessed as reversal of reserpine-induced hypothermia by measuring temperature index at 0.20 mmol/kg, sc measured every 30 mins up to 1.5 hrs", "assay_type": "functional, organism-based"}, "[23]": {"test_system": "Mus musculus", "assay": "Antiparkinsonian activity in CFW mouse assessed as reversal of reserpine-induced catalepsy at 0.20 mmol/kg, sc measured every 30 mins up to 1.5 hrs", "assay_type": "functional, organism-based"}, "[24]": {"test_system": "Rattus norvegicus", "assay": "Antiparkinsonian activity in Wistar rat assessed as reversal of reserpine-induced catalepsy at 0.08 mmol/kg, po measured every 30 mins up to 1.5 hrs", "assay_type": "functional, organism-based"}, "[25]": {"test_system": "Mus musculus", "assay": "Antiparkinsonian activity in CFW mouse assessed as reversal of reserpine-induced catalepsy at 0.13 mmol/kg, sc measured every 30 mins up to 1.5 hrs", "assay_type": "functional, organism-based"}, "[26]": {"test_system": "Mus musculus", "assay": "Antidepressant activity in CFW mouse assessed as reversal of reserpine-induced hypothermia by measuring temperature index at 0.13 mmol/kg, sc measured every 30 mins up to 1.5 hrs", "assay_type": "functional, organism-based"}, "[27]": {"test_system": "Rattus norvegicus", "assay": "Antiparkinsonian activity in Wistar rat assessed as reversal of reserpine-induced catalepsy at 0.11 mmol/kg, po measured every 30 mins up to 1.5 hrs", "assay_type": "functional, organism-based"}, "[28]": {"test_system": "Mus musculus", "assay": "Antiparkinsonian activity in CFW mouse assessed as reversal of reserpine-induced catalepsy at 0.08 mmol/kg, sc measured every 30 mins up to 1.5 hrs", "assay_type": "functional, organism-based"}}, "note": "Activity calls are given as the source filed them. No cut-off for these calls is given here."}
{"smiles": "CNCC12CC3CC(CC(C3)C1c1ccccc1)C2.Cl", "note": "(centres undefined)", "values": [{"measurement": "Activity", "setting": "[1]", "value": "inactive"}, {"measurement": "Activity", "setting": "[2]", "value": "inactive"}, {"measurement": "Activity", "setting": "[3]", "value": 5}]}
{"smiles": "Cl.NC1CC2CC3CC(C2)C1C3", "note": "(centres undefined)", "values": [{"measurement": "LD50 at 48 h", "setting": "[4]", "value": 3200, "unit": "µmol/kg"}, {"measurement": "Activity", "setting": "[5]", "value": "inactive"}, {"measurement": "Activity", "setting": "[6]", "value": "inactive"}, {"measurement": "LD50 at 48 h", "setting": "[7]", "value": 800, "unit": "µmol/kg"}]}
{"smiles": "O=C(O)/C=C\\C(=O)O.c1ccc(CNCC2CC3CC4CC(C3)C2C4)cc1", "note": "(centres undefined)", "values": [{"measurement": "Activity", "setting": "[8]", "value": "inactive"}, {"measurement": "Activity", "setting": "[9]", "value": "inactive"}, {"measurement": "LD50 at 48 h", "setting": "[4]", "value": 500, "unit": "µmol/kg"}, {"measurement": "LD50 at 48 h", "setting": "[7]", "value": 200, "unit": "µmol/kg"}]}
{"smiles": "CNCC1(O)CC2CC3CC(C2)C1C3.O=C(O)/C=C\\C(=O)O", "note": "(centres undefined)", "values": [{"measurement": "Activity", "setting": "[10]", "value": "inactive"}, {"measurement": "Activity", "setting": "[11]", "value": "inactive"}, {"measurement": "LD50 at 48 h", "setting": "[4]", "value": 3900, "unit": "µmol/kg"}, {"measurement": "LD50 at 48 h", "setting": "[7]", "value": 1900, "unit": "µmol/kg"}]}
{"smiles": "CNCC1CC2CC3CC(C2)C1C3.O=C(O)/C=C\\C(=O)O", "note": "(centres undefined)", "values": [{"measurement": "LD50 at 48 h", "setting": "[4]", "value": 1000, "unit": "µmol/kg"}, {"measurement": "Activity", "setting": "[12]", "value": "inactive"}, {"measurement": "Activity", "setting": "[13]", "value": 5}, {"measurement": "LD50 at 48 h", "setting": "[7]", "value": 500, "unit": "µmol/kg"}]}
{"smiles": "CNCCC12CC3CC(CC(C3)C1Cl)C2.Cl", "note": "(centres undefined)", "values": [{"measurement": "Activity", "setting": "[14]", "value": "Active"}, {"measurement": "LD50 at 48 h", "setting": "[4]", "value": 1500, "unit": "µmol/kg"}, {"measurement": "Activity", "setting": "[15]", "value": ">10"}, {"measurement": "LD50 at 48 h", "setting": "[7]", "value": 600, "unit": "µmol/kg"}, {"measurement": "Activity", "setting": "[16]", "value": "Active"}]}
{"smiles": "Cl.OCCNC1CC2CC3CC(C2)C1C3", "note": "(centres undefined)", "values": [{"measurement": "Activity", "setting": "[17]", "value": "inactive"}, {"measurement": "LD50 at 48 h", "setting": "[4]", "value": 2600, "unit": "µmol/kg"}, {"measurement": "Activity", "setting": "[18]", "value": "inactive"}, {"measurement": "LD50 at 48 h", "setting": "[7]", "value": 600, "unit": "µmol/kg"}]}
{"smiles": "NC12CC3CC(CC(C3)C1)C2", "note": "[AMANTADINE]", "values": [{"measurement": "Activity", "setting": "[19]", "value": "Active"}, {"measurement": "Activity", "setting": "[20]", "value": 5}, {"measurement": "Activity", "setting": "[21]", "value": "inactive"}]}
{"smiles": "CN(C)CC1(O)CC2CC3CC(C2)C1C3.Cl", "note": "(centres undefined)", "values": [{"measurement": "Activity", "setting": "[22]", "value": "inactive"}, {"measurement": "LD50 at 48 h", "setting": "[4]", "value": 1600, "unit": "µmol/kg"}, {"measurement": "Activity", "setting": "[23]", "value": "inactive"}, {"measurement": "LD50 at 48 h", "setting": "[7]", "value": 1200, "unit": "µmol/kg"}]}
{"smiles": "CN1CCN(CC2(O)CC3CC4CC(C3)C2C4)CC1.Cl", "note": "(centres undefined)", "values": [{"measurement": "Activity", "setting": "[3]", "value": 5}, {"measurement": "LD50 at 48 h", "setting": "[4]", "value": 2400, "unit": "µmol/kg"}, {"measurement": "LD50 at 48 h", "setting": "[7]", "value": 900, "unit": "µmol/kg"}, {"measurement": "Activity", "setting": "[16]", "value": "inactive"}]}
{"smiles": "Br.CN1CCN(CC23CC4CC(CC(C4)C2Br)C3)CC1", "note": "(centres undefined)", "values": [{"measurement": "Activity", "setting": "[24]", "value": "inactive"}, {"measurement": "Activity", "setting": "[25]", "value": "inactive"}, {"measurement": "LD50 at 48 h", "setting": "[4]", "value": 1200, "unit": "µmol/kg"}, {"measurement": "Activity", "setting": "[26]", "value": "inactive"}, {"measurement": "LD50 at 48 h", "setting": "[7]", "value": 600, "unit": "µmol/kg"}]}
{"smiles": "CNCCC12CC3CC(CC(C3)C1Br)C2.O=C(O)/C=C\\C(=O)O", "note": "(centres undefined)", "values": [{"measurement": "Activity", "setting": "[27]", "value": "Active"}, {"measurement": "LD50 at 48 h", "setting": "[4]", "value": 1600, "unit": "µmol/kg"}, {"measurement": "Activity", "setting": "[15]", "value": 5}, {"measurement": "Activity", "setting": "[28]", "value": "inactive"}, {"measurement": "LD50 at 48 h", "setting": "[7]", "value": 400, "unit": "µmol/kg"}]}
